Insulin prom act: TRM-6 insulin promoter activation; TRM-6 cells, insulin promoter eGFP reporter, imaging; plate-scaled: unstimulated 0, stimulated control 100; activation, % at 2 µM; 0.81% of 130,000 active; AID 1296;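 active means activation at 2 µM above a set limit, confirmed on inspection of the cell images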;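 further: share of cells whose green reporter signal exceeds an intensity cutoff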
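System – human fetal islet-derived TRM-6 cells with tamoxifen-inducible insulin promoter–eGFP reporter · Amount – 1,000 cells per well · Schedule – overnight tamoxifen, then two-day compound incubation at 37 °C · Detection – high-content imaging of fixed cells with Hoechst nuclear stain · Read-out – percent cells above green-intensity threshold, converted to percent activation versus plate controls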
* hit, by the source's call. The sample as a whole holds a higher share of hits than the screen did.

Screening Cc1cc(NC(=O)c2ccc3c(c2)C(=O)N(C)C3=O)no1 returned Insulin prom act -7.1.
Screening NC(=O)[C@@H]1CCCNc2c(I)cc([N+](=O)[O-])cc2C(=O)N[C@@H](Cc2ccccc2)C(=O)N[C@@H](Cc2cnc[nH]2)C(=O)N1 returned Insulin prom act 285.0*.
For Cc1cc(NC(=O)COC(=O)COc2ccc(C(=O)c3ccccc3)cc2)no1 the results were Insulin prom act -8.3.
For COc1cc([N+](=O)[O-])ccc1NC(=O)CCCOc1cccc(C)c1 the results were Insulin prom act -8.3.
For CCC(NC(=O)COc1ccc([N+](=O)[O-])cc1)c1ccccc1 (centres undefined) the results were Insulin prom act -66.7.
For COc1cc2c(cc1NC(=O)Nc1ccccc1)oc1ccccc12 the results were Insulin prom act -6.9.
Screening COC(=O)CC(c1ccc(C(C)C)cc1)n1cccc1 (centres undefined) returned Insulin prom act 6.7.
For CCC(=O)N1CCN(c2nc(-c3ccc(Cl)cc3)cs2)CC1 the results were Insulin prom act 464.3*.
For CCC(C)N(CC(=O)Nc1cccc(C)c1C)C(=O)CCl (centres undefined) the results were Insulin prom act -100.0.
Screening Cc1cc(NC(=O)c2ccc(Cl)cc2)no1 returned Insulin prom act 200.0.
COc1ccc(N2C(=O)c3ccc(C(=O)OC(C)C)cc3C2=O)cc1 was read as Insulin prom act -64.3.
`COc1cc(N2CN=c3s/c(=C\c4ccccn4)c(=O)n3C2)cc(OC)c1OC` gave Insulin prom act 3.8.
CCN1CCc2c(OCC(=O)Nc3ccc4c(c3)OCCO4)cccc2C1=O was read as Insulin prom act 5.3.
CCOc1ccc(OCCC(=O)Nc2ccc(F)cc2C)cc1 was read as Insulin prom act -7.1.
For Cc1cccc(NC(=S)N(CCN(C)C)Cc2cccs2)c1 the results were Insulin prom act 6.7.
C/C(=N/OC(=O)C1CC12CCC2)c1ccc(Br)cc1 (centres undefined) was read as Insulin prom act 7.1.
Cc1nonc1NC(=O)CSc1nc2c(C)cccc2cc1C#N was read as Insulin prom act 809.1*.
Screening CC(C)OCCCn1c(SCC(=O)N2CCc3ccccc32)nc2ccccc2c1=O returned Insulin prom act 3.2.
Screening CCOC(=O)C(NC(=O)Nc1ncccn1)(Oc1ccccc1)C(F)(F)F (centres undefined) returned Insulin prom act 190.0*.
`COc1cccc(C2C(C#N)=C(N)Oc3cc(C)oc(=O)c32)c1OC` (centres undefined) gave Insulin prom act 9.4.
For CC(=O)c1ccc2cccc3c2c1N=CN3C the results were Insulin prom act 130.0*.
`C/C(N)=C(/C#N)C(=O)COC(=O)Cc1coc2cc(C)ccc12` gave Insulin prom act 7.3.
For COc1ccc(-n2c(C(C)n3nc(C)c([N+](=O)[O-])c3C)n[nH]c2=S)cc1 (centres undefined) the results were Insulin prom act 515.4*.
For O=C(CCCC(=O)NCC1CCCO1)NCC1CCCO1 (centres undefined) the results were Insulin prom act 256.5*.
Screening COCCCNC(=S)NNC(=O)C1CC1c1ccc(C(C)(C)C)cc1 (centres undefined) returned Insulin prom act 788.9*.
Screening CCc1c(C)sc(NC(=O)C2CCCO2)c1C#N (centres undefined) returned Insulin prom act 43.3.
For O=C(CCl)N(c1ccc(Cl)cc1)c1c[nH]c2ccccc12 the results were Insulin prom act 257.1*.
CCc1cc2c(-n3nc(C)cc3C)ncnc2s1 was read as Insulin prom act 342.9.
`Cc1cc(NC(=O)c2c(F)cccc2F)n(-c2nc3ccccc3[nH]2)n1` gave Insulin prom act 9.3.
For C/C(=N/NS(=O)(=O)c1ccc(Cl)cc1)c1cccc(NC(=O)c2ccc(Cl)cc2Cl)c1 the results were Insulin prom act 0.0.
For N/C(COc1ccccc1)=N\NS(=O)(=O)c1ccccc1 the results were Insulin prom act -8.3.
O=C(CNC(=O)c1ccccc1Cl)N/N=C/C=C/c1ccccc1 was read as Insulin prom act 6.7.
For CC1CCN(C(=O)COc2cccc3c2CCN(C)C3=O)CC1 the results were Insulin prom act 127.3.
For O=C(O)C1Nc2c(O)cc(Cl)c([N+](=O)[O-])c2C2C=CCC12 (centres undefined) the results were Insulin prom act 0.0.
For Cc1cc(C)c(NC(=O)Cc2ccc(-n3cccc3)cc2)c(C)c1 the results were Insulin prom act 3.3.
For O=C1NCCN1Cc1cccc(Cl)c1 the results were Insulin prom act 0.0.
Nc1nc2c(c(=O)[nH]1)C(c1cccc3ccccc13)C1=C(N2)c2ccccc2C1=O (centres undefined) was read as Insulin prom act -71.4.
Cc1nc(N(C)C)ncc1C(=O)O was read as Insulin prom act 2.3.
`Cn1cccc1/C=C(/C#N)c1ccc(F)cc1` gave Insulin prom act 438.5*.
